The record followed here is ChEMBL document CHEMBL1121446, “Quantitative structure-pharmacokinetic relationships derived on antibacterial sulfonamides in rats and its comparison to quantitative structure-activity relationships” (J Med Chem, 1980).

Each structure is given as a SMILES string.

The term pKa denotes the pH at which an ionisable group is half protonated. Lower therefore signals a group that gives up its proton readily. The term half-life denotes the time in which the quantity being followed falls by half. Read a low half-life as rapid decline.

Data set [1] can be described thus: Total clearance from the body in rat. Type of data set: ADME, organism-based. Particulars: in vivo, read-out: ClT.
The species named for data set [2] is Rattus norvegicus. Kind of data set: Affinity for protein binding expressed as association constant in fresh rat serum. Type of data set: ADME, organism-based. The procedure, abridged: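 Sulfapyridines added to freshly prepared rat serum at 100-600 µmol/L in 100 µmol/L steps. Samples ultracentrifuged 10 h at 45000 rpm (g = 150000), 37 °C. Unbound drug in the top protein-free layer measured photometrically by Bratton-Marshall. Total drug measured before centrifugation, with controls correcting for sedimentation of unbound drug. Bound = total − free; Kassoc from a Scatchard plot.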

A short description of data set [3]: Acid dissociation constant. Format: ADME. The procedure, abridged: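 pKa of the sulfapyridine acidic NH measured spectrophotometrically.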
Data set [4] can be described thus: Half life in rat. Format: ADME, organism-based. Particulars: in vivo. The procedure, abridged: (§1)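 Male Sprague-Dawley rats received the SA sodium salt, 50 mg/kg, into the tail vein within 1 min. Tail-artery blood was sampled over time and plasma separated by centrifugation. Unmetabolized and total SA were assayed by modified Bratton-Marshall before and after hydrolysis of N4 metabolites. ke (or kC,U for unchanged drug) was obtained by computer fitting to a one-compartment model. Vc = dose / extrapolated initial plasma concentration.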

Data set [5] in a line: Overall elimination rate in rat. Type of data set: ADME, organism-based. Particulars: in vivo, read-out: ke (converted). The procedure, abridged:
as §1

For data set [6], the species on record is Rattus norvegicus. Kind of data set: Apparent volume of distribution was determined in rat. Format: ADME, organism-based. Particulars: in vivo. The procedure, abridged: as §1
The species named for data set [7] is Rattus norvegicus. Briefly: Metabolic clearance from the body in rat. Format: ADME, organism-based. Particulars: in vivo. The procedure, abridged:
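Metabolic clearance calculated as total clearance minus renal clearance. Plasma levels were measured before and after hydrolysis of N4-acetyl metabolites.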

The nature of data set [8]: First order rate of elimination of unchanged drug in rat. Particulars: in vivo, read-out: kC,U (converted). Format: ADME, organism-based. The procedure, abridged: as §1
Data set [9] in a line: Renal clearance from the body in rat. Format: ADME, organism-based, Kidney. Particulars: in vivo, read-out: CL_renal. The procedure, abridged:
(§2)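 Drug solutions were infused into rats at 1.9 mL/h, with plasma and urine concentrations measured simultaneously over time. Clearance = urine concentration × urine volume per minute / plasma concentration. Inulin and PAH clearances were also determined. Urine pH was set with NH4Cl (pH 5-6) or NaHCO3 (pH 7.8), compared with normal pH 6.8.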

A short description of data set [10]: Half life was determined. Type of data set: ADME. The settings on record: rat.
Data set [11] is described as follows: Renal clearance from the body. Type of data set: ADME, organism-based, Kidney. Particulars: in vivo; read-out: CL_renal. The procedure, abridged:
as §2

For `N#Cc1cccnc1NS(=O)(=O)c1ccc(N)cc1`, the clearance in data set [1] worked out at 0.77 mL/min. In addition, in the data set filed under Rattus norvegicus [2], the K ass was 1820 l M-1. The pKa in data set [3] worked out at 5.25. Moreover, the half-life in [4] was 1.44 h. Further, the k el in data set [5] is 0.000133 s⁻¹. The Vc in the data set listed under Rattus norvegicus [6] was found to be 96.7 mL.

In the case of `CCOc1cccnc1NS(=O)(=O)c1ccc(N)cc1`, the clearance in data set [1] is 0.81 mL/min. Moreover, the K ass in the data set filed under Rattus norvegicus [2] was 4169 l M-1. In data set [3], the pKa stood at 8.2. The molecule also had a half-life in data set [4] of 1.4 h. For the same molecule, the k el in data set [5] was 0.000138 s⁻¹. In addition, the Vc in the data set filed under Rattus norvegicus [6] is 98.3 mL.

Consider `Nc1ccc(S(=O)(=O)Nc2ncccc2Cl)cc1`, for which the clearance in data set [1] was determined as 0.2 mL/min. In the data set listed under Rattus norvegicus [2], the K ass is 13441 l M-1. In [3], this molecule gave a pKa of 6.8. Further, the half-life in data set [4] was 8.66 h. Further, the k el in data set [5] was 2.22e-05 s⁻¹. Besides, in the data set listed under Rattus norvegicus [6], the Vc stood at 147.5 mL.

As to `Cc1ccc(NS(=O)(=O)c2ccc(N)cc2)nc1`, in data set [1], the clearance was 1.15 mL/min. Moreover, the K ass in the data set listed under Rattus norvegicus [2] was 9183 l M-1. Also, the pKa in data set [3] came out at 8.95. Moreover, the half-life in [4] is 2.36 h. The k el in [5] was 8.17e-05 s⁻¹. Besides, the Vc in the data set listed under Rattus norvegicus [6] was 234 mL.

In the case of `Cc1ccnc(NS(=O)(=O)c2ccc(N)cc2)c1`, the clearance in data set [1] is 1.38 mL/min. Further, in the data set listed under Rattus norvegicus [2], the K ass is 6606 l M-1. Besides, the pKa in [3] turned out to be 9.01. The half-life in data set [4] is 1.19 h. Also, the k el in [5] was 0.000161 s⁻¹. In addition, in the data set filed under Rattus norvegicus [6], the Vc was determined as 142.8 mL.

In the case of `Nc1ccc(S(=O)(=O)Nc2ccc(Cl)cn2)cc1`, the ClM in the data set filed under Rattus norvegicus [7] came to 0.04 mL/min. The clearance in data set [1] amounted to 0.099 mL/min. Also, the K ass in the data set listed under Rattus norvegicus [2] was 25703 l M-1. This molecule came in with a pKa in data set [3] of 7.04. For the same molecule, in data set [4], the half-life was 21.6 h. Besides, the k el in data set [8] is 5.56e-06 s⁻¹; in [5] it was 8.89e-06 s⁻¹. The CL renal in data set [9] is 0.06 mL/min. Besides, in the data set listed under Rattus norvegicus [6], the Vc was 185.5 mL.

On to `Cc1cccc(NS(=O)(=O)c2ccc(N)cc2)n1`, for which the clearance in [1] is 1.04 mL/min. Moreover, the K ass in the data set filed under Rattus norvegicus [2] was 5129 l M-1. Further, in data set [3], the pKa worked out at 9.2. Besides, in data set [10], the half-life is 1.88 h. In addition, the k el in [5] is 0.000102 s⁻¹. The Vc in the data set filed under Rattus norvegicus [6] was 168.6 mL.

As for `CN(C)c1ccc(NS(=O)(=O)c2ccc(N)cc2)nc1`, the ClM in the data set listed under Rattus norvegicus [7] was determined as 0.19 mL/min. Besides, the clearance in [1] stood at 0.62 mL/min. The K ass in the data set filed under Rattus norvegicus [2] is reported as 8511 l M-1. The pKa in data set [3] was found to be 9.21. Moreover, the half-life in data set [4] was 2.08 h. Also, the k el was 6.39e-05 s⁻¹ in data set [8] and 9.25e-05 s⁻¹ in [5]. The CL renal in data set [9] was 0.43 mL/min. For the same molecule, in the data set filed under Rattus norvegicus [6], the Vc is 111.2 mL.

Regarding `Cc1cnc(NS(=O)(=O)c2ccc(N)cc2)c(C#N)c1`, the clearance in [1] was 0.47 mL/min. The K ass in the data set listed under Rattus norvegicus [2] was 10965 l M-1. Also, the pKa in data set [3] is 5.35. Further, the half-life in data set [4] was 2.18 h. Also, in data set [5], the k el is 8.83e-05 s⁻¹. Also, in the data set filed under Rattus norvegicus [6], the Vc was determined as 89.7 mL.

Turning to `Nc1ccc(S(=O)(=O)Nc2ccccn2)cc1` [SULFAPYRIDINE], in the data set listed under Rattus norvegicus [7], the ClM turned out to be 0.46 mL/min. The clearance in [1] was 1.79 mL/min. Besides, the K ass in the data set filed under Rattus norvegicus [2] is reported as 4592 l M-1. Moreover, the pKa in [3] amounted to 8.54. The same molecule showed a half-life in data set [4] of 1.47 h. Moreover, the k el in [8] is 9.72e-05 s⁻¹; in [5], 0.000131 s⁻¹. Also, in [9], the CL renal came to 1.33 mL/min. In addition, the Vc in the data set listed under Rattus norvegicus [6] was determined as 229 mL.

On to `Cc1cc(Br)cnc1NS(=O)(=O)c1ccc(N)cc1`, for which the clearance in data set [1] amounted to 0.2 mL/min. Besides, in the data set listed under Rattus norvegicus [2], the K ass was 5888 l M-1. In addition, the pKa in [3] was determined as 7.19. The molecule also showed a half-life in data set [4] of 8.15 h. The k el in data set [5] was 2.36e-05 s⁻¹. For the same molecule, the Vc in the data set filed under Rattus norvegicus [6] amounted to 142.6 mL.

For `Nc1ccc(S(=O)(=O)Nc2ccc([N+](=O)[O-])cn2)cc1`, the clearance in data set [1] amounted to 0.135 mL/min. Besides, the K ass in the data set listed under Rattus norvegicus [2] is reported as 20417 l M-1. Moreover, in [3], the pKa came to 5.56. This molecule showed a half-life in data set [4] of 16.5 h. Moreover, in [5], the k el was 1.17e-05 s⁻¹. For the same molecule, the Vc in the data set filed under Rattus norvegicus [6] worked out at 192.8 mL.

On to `COc1cccnc1NS(=O)(=O)c1ccc(N)cc1`, for which the clearance in data set [1] was 0.91 mL/min. In addition, in the data set listed under Rattus norvegicus [2], the K ass is reported as 2399 l M-1. Further, in data set [3], the pKa was 8.07. Also, the half-life in data set [4] was 1.27 h. Besides, in [5], the k el was 0.000151 s⁻¹. The Vc in the data set filed under Rattus norvegicus [6] was determined as 100.3 mL.

On to `Nc1ccc(S(=O)(=O)Nc2ncc(Br)cc2Br)cc1`, for which the ClM in the data set filed under Rattus norvegicus [7] worked out at 0.02 mL/min. The CL renal in [11] came to 0.03 mL/min. Moreover, in [1], the clearance was 0.048 mL/min. Moreover, in the data set listed under Rattus norvegicus [2], the K ass is 13800 l M-1. The same molecule had a pKa in [3] of 5.78. In addition, the half-life in data set [4] is 21.6 h. The k el in data set [8] is 5.56e-06 s⁻¹; in data set [5], 8.89e-06 s⁻¹. The Vc in the data set filed under Rattus norvegicus [6] was found to be 90.3 mL.

For the molecule `Cc1cccnc1NS(=O)(=O)c1ccc(N)cc1`, the clearance in [1] worked out at 1.17 mL/min. In addition, in the data set listed under Rattus norvegicus [2], the K ass is 1622 l M-1. In data set [3], the pKa was 8.74. The same molecule had a half-life in data set [4] of 1.29 h. Moreover, the k el in data set [5] was 0.000149 s⁻¹. The Vc in the data set filed under Rattus norvegicus [6] worked out at 131 mL.

In the data set filed under Rattus norvegicus [7], `Nc1ccc(S(=O)(=O)Nc2ncc(Cl)cc2Cl)cc1` registered a ClM of 0.03 mL/min. The clearance in data set [1] amounted to 0.05 mL/min. The K ass in the data set filed under Rattus norvegicus [2] was 12706 l M-1. Further, the pKa in data set [3] turned out to be 5.98. For the same molecule, the half-life in data set [4] is 21.6 h. Moreover, the k el in data set [8] is 8.33e-06 s⁻¹; in [5], 8.89e-06 s⁻¹. Moreover, the CL renal in [9] is 0.05 mL/min. In the data set filed under Rattus norvegicus [6], the Vc was 99.2 mL.

As to `Cc1cc(C)nc(NS(=O)(=O)c2ccc(N)cc2)c1`, the ClM in the data set filed under Rattus norvegicus [7] amounted to 0.48 mL/min. The clearance in data set [1] came out at 1.76 mL/min. Further, the K ass in the data set filed under Rattus norvegicus [2] is 5495 l M-1. Also, the pKa in [3] stood at 9.54. This molecule also gave a half-life in [4] of 1.2 h. In addition, the k el in data set [8] is 0.000117 s⁻¹; in data set [5] it was 0.00016 s⁻¹. For the same molecule, the CL renal in data set [9] is 1.28 mL/min. Moreover, the Vc in the data set filed under Rattus norvegicus [6] amounted to 183 mL.

Take `Nc1ccc(S(=O)(=O)Nc2ccc(Br)cn2)cc1`: the ClM in the data set listed under Rattus norvegicus [7] was found to be 0.07 mL/min. The clearance in data set [1] amounted to 0.116 mL/min. Further, in data set [3], the pKa was determined as 6.98. In data set [4], this molecule gave a half-life of 24.8 h. Moreover, the k el was 2.78e-06 s⁻¹ in [8] and 7.78e-06 s⁻¹ in data set [5]. In addition, the CL renal in [9] worked out at 0.04 mL/min. Besides, the Vc in the data set filed under Rattus norvegicus [6] stood at 247.1 mL.

Regarding `Cc1cc(Cl)cnc1NS(=O)(=O)c1ccc(N)cc1`, the clearance in data set [1] came out at 0.195 mL/min. Besides, in [3], the pKa came out at 7.26. Moreover, the half-life in [4] was 8.15 h. Besides, the k el in [5] was 2.36e-05 s⁻¹. Moreover, the Vc in the data set filed under Rattus norvegicus [6] came out at 137.9 mL.
